Two molecules from ChEMBL document CHEMBL3232894, “Discovery of AMG 925, a FLT3 and CDK4 dual kinase inhibitor with preferential affinity for the activated state of FLT3” (J Med Chem, 2014) can be followed below.

For orientation: pIC50 means the negative decadic logarithm of the IC50, by convention in mol/L. For orientation: clearance means the volume of plasma or blood freed of the substance per unit of time. High values mean efficient removal, low ones inefficient removal. For orientation: bioavailability means the share of a dose that reaches the circulation, judged against a reference dose that is usually intravenous. A high value points to good availability. Usually inhibition stands for the change of the read-out against control, counted positive when it falls. Usually Cmax stands for the peak of the concentration-time curve. One may read the AUC as concentration integrated over time. A low value points to low exposure.

pIC50: −log10 of the molar value. Activity calls are given as the source filed them. No cut-off for these calls is given here.

For one series, the species on record is Homo sapiens. Description: Selectivity ratio of IC50 for CDK1/cyclin B (unknown origin) to IC50 for CDK4/cyclin D1 (unknown origin).
Series [1] has as its target Cyclin-dependent kinase 4/cyclin D1 (Homo sapiens, UniProt P11802). Description: Inhibition of CDK4/cyclin D1 (unknown origin) using Rb as substrate after 60 mins by scintillation counting analysis in presence of [r-33P]ATP. The class given is protein-complex assay.
Series [2] deals with Cyclin-dependent kinase 1/cyclin B1 (Homo sapiens, UniProt P06493). Description: Inhibition of CDK1/cyclin B (unknown origin) using histone H1 as substrate after 60 mins by scintillation counting analysis in presence of [r-33P]ATP. It is filed as protein-complex assay.
Chain of Cyclin-dependent kinase 1/cyclin B1 (P06493 whole entry): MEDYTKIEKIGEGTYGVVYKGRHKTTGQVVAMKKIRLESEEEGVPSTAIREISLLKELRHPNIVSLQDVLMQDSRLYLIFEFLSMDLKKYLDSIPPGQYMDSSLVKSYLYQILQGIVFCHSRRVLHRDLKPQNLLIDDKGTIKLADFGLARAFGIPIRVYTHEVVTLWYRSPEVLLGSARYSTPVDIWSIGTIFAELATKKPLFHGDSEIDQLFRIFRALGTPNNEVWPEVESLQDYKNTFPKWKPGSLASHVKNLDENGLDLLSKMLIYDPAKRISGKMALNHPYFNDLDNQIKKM
Chain of Cyclin-dependent kinase 1/cyclin B1 (P14635 whole entry, further chain): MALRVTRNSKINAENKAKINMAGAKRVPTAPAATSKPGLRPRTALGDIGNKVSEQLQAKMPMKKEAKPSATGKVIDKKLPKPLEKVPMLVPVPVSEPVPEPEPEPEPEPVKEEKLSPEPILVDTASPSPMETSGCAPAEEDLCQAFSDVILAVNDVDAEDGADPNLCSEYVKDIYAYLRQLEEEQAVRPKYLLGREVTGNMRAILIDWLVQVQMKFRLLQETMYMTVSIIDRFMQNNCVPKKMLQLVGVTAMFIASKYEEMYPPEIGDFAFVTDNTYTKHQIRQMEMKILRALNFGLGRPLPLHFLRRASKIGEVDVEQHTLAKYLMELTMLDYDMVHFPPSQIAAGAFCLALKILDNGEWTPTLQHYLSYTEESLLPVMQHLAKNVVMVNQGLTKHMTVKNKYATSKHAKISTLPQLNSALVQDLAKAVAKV
In series [3] the target is T1, Receptor-type tyrosine-protein kinase FLT3 (Homo sapiens, UniProt P36888).
T1 sequence (P36888 whole entry): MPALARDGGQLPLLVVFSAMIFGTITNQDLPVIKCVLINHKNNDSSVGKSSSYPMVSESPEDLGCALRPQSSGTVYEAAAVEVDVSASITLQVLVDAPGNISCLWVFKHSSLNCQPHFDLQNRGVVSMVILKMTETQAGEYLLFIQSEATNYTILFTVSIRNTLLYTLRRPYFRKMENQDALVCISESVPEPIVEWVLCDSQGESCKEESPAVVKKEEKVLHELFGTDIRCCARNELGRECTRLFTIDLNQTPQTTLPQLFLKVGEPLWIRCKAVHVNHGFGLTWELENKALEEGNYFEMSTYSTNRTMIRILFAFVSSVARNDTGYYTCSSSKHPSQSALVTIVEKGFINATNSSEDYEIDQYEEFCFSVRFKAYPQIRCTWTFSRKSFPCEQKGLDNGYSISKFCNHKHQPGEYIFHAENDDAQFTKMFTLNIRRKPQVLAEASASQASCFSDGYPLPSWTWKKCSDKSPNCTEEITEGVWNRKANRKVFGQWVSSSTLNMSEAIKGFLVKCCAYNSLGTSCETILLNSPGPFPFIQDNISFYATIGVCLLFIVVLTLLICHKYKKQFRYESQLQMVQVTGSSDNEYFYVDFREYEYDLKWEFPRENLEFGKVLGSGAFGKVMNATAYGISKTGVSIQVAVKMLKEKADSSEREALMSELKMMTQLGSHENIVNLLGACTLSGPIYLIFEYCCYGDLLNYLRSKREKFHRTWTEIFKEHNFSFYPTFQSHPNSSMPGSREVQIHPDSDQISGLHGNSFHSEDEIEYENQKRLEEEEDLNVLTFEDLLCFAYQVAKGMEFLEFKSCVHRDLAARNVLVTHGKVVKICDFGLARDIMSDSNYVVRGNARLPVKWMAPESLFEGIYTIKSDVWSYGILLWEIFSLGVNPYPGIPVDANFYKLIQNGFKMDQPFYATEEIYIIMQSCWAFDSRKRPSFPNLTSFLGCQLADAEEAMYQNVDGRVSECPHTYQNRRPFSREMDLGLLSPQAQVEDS
Description: Inhibition of GST-fused human FLT3 cytoplasmic domain (amino acids 564 to 993) using Ulight-JAK1 as substrate after 1 hr by TR-FRET assay. (In general: In TR-FRET formats the signal depends on donor and acceptor labels being close together.)

The next series concerns MOLM-13. Description: Antiproliferative activity against human MOLM13 cells harboring FLT3 ITD mutant assessed as incorporation of [3H]thymidine into DNA after 72 hrs by beta-plate counting analysis. The class given is functional, cell-based.
Series [4] in a line: Antiproliferative activity against Rb-negative human MDA-MB-436 cells assessed as incorporation of [3H]thymidine into DNA after 72 hrs by beta-plate counting analysis. The class given is functional.
Series [5] can be described thus: Clearance in iv dosed rat. It is filed as ADME, organism-based. The note with it: in vivo. The gist of the method: (§1)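 Intravenous and oral (gavage, solution) PK in rat, dog and cynomolgus monkey. The rat vehicle for both routes was water/acetate/tween at pH 4, 96/3/1 (v/v/v). Dog and monkey iv doses used 40% PG aqueous solution at pH 2, and their oral doses used 20% captisol aqueous solution.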

Series [6] can be described thus: Oral bioavailability in rat. It is filed as ADME, organism-based. The note with it: in vivo. The gist of the method:
as §1

In series [7] the target is Receptor-type tyrosine-protein kinase FLT3 (Homo sapiens, UniProt P36888, ITD). Description: Inhibition of FLT3 ITD mutant in human MOLM13 cells assessed as inhibition of STAT5 phosphorylation at Tyr694 after 24 hrs. It is filed as cell-based, MOLM-13.
Series [8] has as its target Cyclin-dependent kinase 4 (Homo sapiens, UniProt P11802). Description: Inhibition of CDK4 in human MOLM13 cells assessed as inhibition of Rb phosphorylation at Ser780 after 24 hrs. It is filed as cell-based, MOLM-13.
Series [9] has as its system Tumour. Description: Decrease in Rb phosphorylation at Ser780 in tumor of po dosed CrTac:NCR-Foxn1nu (NCR) nude mouse xenografted with human MOLM13 cells after 24 hrs. The note with it: Neoplasm, MOLM-13. It is filed as functional, organism-based. The essentials: (§2)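 MOLM13 tumor-bearing mice received a single oral dose of 50, 75 or 150 mg/kg. Tumors were harvested at 3, 6 and 24 h, and lysates were assayed for pSTAT5 and pRb. Unbound plasma levels were measured at the same time points. Results are mean ± SEM, n = 3 per group and n = 6 for vehicle.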
(In general: A xenograft is tissue or cells of one species grown in another, often human tumour cells in immunodeficient mice.)

In series [10] the test system is Tumour. Description: Decrease in STAT5 phosphorylation at Tyr694 in tumor of CrTac:NCR-Foxn1nu (NCR) nude mouse xenografted with human MOLM13 cells at 150 mg/kg, po after 3 hrs. The class given is functional, organism-based. On the set-up: dose 150 mg/kg. To be noted: Neoplasm, MOLM-13. The essentials: as §2
The subject of another series is Mus musculus. Description: Unbound Cmax in CrTac:NCR-Foxn1nu (NCR) nude mouse xenografted with human MOLM13 cells at 150 mg/kg, po. It is filed as ADME, organism-based, MOLM-13. On the set-up: dose 150 mg/kg, route oral. The note with it: in vivo.
The nature of series [11]: Total Cmax in rat at 2 mg/kg, po. The class given is ADME, organism-based. The arrangement: dose 2 mg/kg, route oral. The note with it: in vivo.
A short description of series [12]: AUC in rat at 2 mg/kg, po. The class given is ADME, organism-based. The arrangement: dose 2 mg/kg, route oral. To be noted: plasma.
Series [13] can be described thus: Drug uptake in CrTac:NCR-Foxn1nu (NCR) nude mouse at 150 mg/kg, po after 3 hrs. The class given is ADME, organism-based. On the set-up: dose 150 mg/kg, route oral. The note with it: in vivo, read-out: Drug uptake. The essentials: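 Total plasma drug concentration in mouse PK studies, taken 3 h after a 150 mg/kg oral dose.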
Another series concerns COLO 205. Description: Antiproliferative activity against Rb-positive human COLO205 cells assessed as incorporation of [14C]thymidine into DNA after 72 hrs by beta-plate counting analysis.
The target in the next series is Cytochrome P450 3A4 (Homo sapiens, UniProt P08684). Description: Inhibition of CYP3A4 (unknown origin). The class given is ADME.
Chain of Cytochrome P450 3A4 (P08684 whole entry): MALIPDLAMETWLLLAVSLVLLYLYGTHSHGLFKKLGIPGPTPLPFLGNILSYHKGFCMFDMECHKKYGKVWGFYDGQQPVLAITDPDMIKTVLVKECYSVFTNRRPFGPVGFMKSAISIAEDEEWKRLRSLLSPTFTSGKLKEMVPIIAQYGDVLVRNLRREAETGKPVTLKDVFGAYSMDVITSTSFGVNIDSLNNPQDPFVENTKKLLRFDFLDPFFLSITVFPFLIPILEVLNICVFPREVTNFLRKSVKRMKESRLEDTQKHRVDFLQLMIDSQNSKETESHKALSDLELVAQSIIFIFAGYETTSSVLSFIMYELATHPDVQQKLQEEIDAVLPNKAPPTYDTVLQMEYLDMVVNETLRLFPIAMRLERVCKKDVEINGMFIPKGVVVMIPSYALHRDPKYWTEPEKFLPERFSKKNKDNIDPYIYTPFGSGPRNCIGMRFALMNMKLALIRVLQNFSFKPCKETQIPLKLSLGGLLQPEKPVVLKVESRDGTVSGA
Series [14] concerns the target Voltage-gated inwardly rectifying potassium channel KCNH2 (Homo sapiens, UniProt Q12809). Description: Binding affinity to human ERG.
For a further series, the target named is CYP3A4 (Homo sapiens, UniProt P08684). Description: Inhibition of CYP3A4 (unknown origin) at 3 uM. It is filed as ADME.
Chain of CYP3A4 (P08684 whole entry): as above

Chain of Cyclin-dependent kinase 4/cyclin D1 (P11802 whole entry): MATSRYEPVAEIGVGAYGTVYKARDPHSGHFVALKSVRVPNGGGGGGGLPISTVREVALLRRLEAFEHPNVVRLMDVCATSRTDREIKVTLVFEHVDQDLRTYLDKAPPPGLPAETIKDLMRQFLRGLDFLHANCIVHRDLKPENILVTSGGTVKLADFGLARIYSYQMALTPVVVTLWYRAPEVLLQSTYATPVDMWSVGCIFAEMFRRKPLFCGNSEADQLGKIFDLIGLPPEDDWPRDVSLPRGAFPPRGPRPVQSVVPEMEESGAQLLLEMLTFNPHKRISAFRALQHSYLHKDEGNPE
Chain of Cyclin-dependent kinase 4/cyclin D1 (P24385 whole entry, further chain): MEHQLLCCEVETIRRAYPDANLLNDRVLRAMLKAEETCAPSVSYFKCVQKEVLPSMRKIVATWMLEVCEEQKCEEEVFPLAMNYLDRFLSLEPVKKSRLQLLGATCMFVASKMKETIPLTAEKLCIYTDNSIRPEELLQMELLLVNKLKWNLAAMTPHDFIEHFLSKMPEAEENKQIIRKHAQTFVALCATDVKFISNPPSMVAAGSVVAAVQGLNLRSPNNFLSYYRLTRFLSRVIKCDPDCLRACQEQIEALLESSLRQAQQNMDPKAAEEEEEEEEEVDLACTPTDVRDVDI
Chain of Voltage-gated inwardly rectifying potassium channel KCNH2 (Q12809 whole entry): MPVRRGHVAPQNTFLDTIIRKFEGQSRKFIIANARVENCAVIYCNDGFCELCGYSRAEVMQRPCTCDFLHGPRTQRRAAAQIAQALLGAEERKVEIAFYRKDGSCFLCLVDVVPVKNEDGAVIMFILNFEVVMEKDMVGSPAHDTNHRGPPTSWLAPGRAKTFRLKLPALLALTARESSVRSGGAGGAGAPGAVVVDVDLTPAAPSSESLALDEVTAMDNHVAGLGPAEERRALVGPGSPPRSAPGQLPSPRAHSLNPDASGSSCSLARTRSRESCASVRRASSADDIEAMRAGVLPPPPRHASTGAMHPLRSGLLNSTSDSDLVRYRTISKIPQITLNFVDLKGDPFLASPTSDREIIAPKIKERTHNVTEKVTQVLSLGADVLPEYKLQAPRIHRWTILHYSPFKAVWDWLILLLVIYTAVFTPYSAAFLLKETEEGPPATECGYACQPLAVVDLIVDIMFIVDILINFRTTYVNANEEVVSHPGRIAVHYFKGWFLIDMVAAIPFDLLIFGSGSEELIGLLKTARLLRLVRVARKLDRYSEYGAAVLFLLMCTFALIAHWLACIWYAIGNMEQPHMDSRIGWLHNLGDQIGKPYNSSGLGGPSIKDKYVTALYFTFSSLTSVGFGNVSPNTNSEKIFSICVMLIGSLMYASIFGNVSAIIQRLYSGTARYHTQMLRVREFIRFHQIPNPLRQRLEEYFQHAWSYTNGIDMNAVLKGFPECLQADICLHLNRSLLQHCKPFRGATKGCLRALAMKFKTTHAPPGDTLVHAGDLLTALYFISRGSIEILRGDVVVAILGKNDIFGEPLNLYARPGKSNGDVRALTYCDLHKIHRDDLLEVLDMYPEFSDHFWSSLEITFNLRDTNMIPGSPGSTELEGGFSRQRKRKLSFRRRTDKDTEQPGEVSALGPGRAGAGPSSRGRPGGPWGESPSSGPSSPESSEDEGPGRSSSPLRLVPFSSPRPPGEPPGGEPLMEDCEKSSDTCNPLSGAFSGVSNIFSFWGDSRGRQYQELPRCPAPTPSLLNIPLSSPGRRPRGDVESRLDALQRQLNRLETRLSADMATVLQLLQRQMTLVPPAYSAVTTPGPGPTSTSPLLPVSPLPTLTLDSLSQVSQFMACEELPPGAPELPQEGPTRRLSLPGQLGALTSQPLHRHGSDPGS
Chain of Cyclin-dependent kinase 4 (P11802 whole entry): as the sequence (P11802 whole entry) above

`CN(C)C1CCN(c2ccc(Nc3ncc4c5ccncc5n([C@H]5CC[C@H](C)CC5)c4n3)nn2)CC1`: in the series filed under Homo sapiens, the Ratio IC50 was above 1000. In addition, the pIC50 was 8.70 in series [1]; 5.66 in series [2]; 8.40 in series [3]; 8.05 in the series with MOLM-13; 5.67 in series [4]; 7.28 in series [7]. The pIC50 in series [8] was 7.64; with COLO 205, 7.96. In series [5], the clearance is 10.2 mL/min/kg. The bioavailability in series [6] stood at 28%. Besides, the inhibition entry in the series with Tumour [9] was “Dose-dependent effect”. Besides, the inhibition result with Tumour [10] is “inactive”. The same molecule gave a fCmax in the series with Mus musculus of 0.024 µM. In addition, in [11], the Cmax was 130 nM. This molecule also had an exposure (AUC) in series [12] of 1.57 µM·h. Moreover, in series [13], the concentration at 3 h was found to be 850 nM.
In the case of `Clc1nccc2c3cnc(Nc4ccc(N5CCNCC5)cn4)nc3n(C3CCCC3)c12`, the pIC50 was 8.40 in series [1]; 5.48 in series [2]; 8.30 in [3]; 8.05 with MOLM-13; 5.68 in [4]; below 5.00 at Cytochrome P450 3A4. Further, the pIC50 in series [14] is 5.70; in the series with COLO 205, 7.20. In addition, the clearance in [5] is 28.3 mL/min/kg. The molecule also displayed an inhibition at 3 µM on CYP3A4 below 10%.
